According to ChEMBL document CHEMBL1154855 (Eur J Med Chem, 2010):
≈ marks a conversion by molar mass, not a printed value.

Experiments:
Influenza A virus [1] = test: Antiviral activity against Influenza A virus H1N1 infected in MDCK cells assessed as protection from virus-induced cytopathogenicity after 6 to 7 days by MTT assay; format: functional, organism-based
Feline coronavirus = test: Antiviral activity against Feline coronavirus infected in cat CRFK cells assessed as protection from virus-induced cytopathogenicity by MTT assay; format: functional, organism-based; conditions: Alphacoronavirus 1, CRFK
Streptococcus viridans = test: Antibacterial activity against Streptococcus viridans after 24 hrs by broth microdilution method; format: functional
How it was run: (§1)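 Clinical isolates. Each dilution received 100 μl of 0.5 McFarland fresh culture. Solvent (DMSO), growth and standard controls were included. Tubes were incubated at 37 °C for 24 h. MIC is the highest dilution showing no turbidity. Tests were run in triplicate, with at least two repetitions.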

HEL [2] = test: Cytotoxicity against Herpes simplex virus 2 G infected HEL cells by trypan blue exclusion method; format: cell-based; conditions: human, hel
How it was run: (§2)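 Uninfected confluent cultures were run in parallel with the infected cultures. Medium was replaced by 1 ml maintenance medium with serial compound concentrations; cell controls received no compound. Cultures were incubated at 37 °C. After 2 and 7 days, compound was withdrawn and viability was determined by trypan blue exclusion.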

Vero [3] = test: Cytotoxicity against Punta Toro virus infected african green monkey Vero cells by trypan blue exclusion method; format: cell-based; conditions: chlorocebus sabaeus, vero; how it was run: as §2
Coxsackievirus B4 [4] = test: Antiviral activity against Human coxsackievirus B4 infected in african green monkey Vero cells assessed as protection from virus-induced cytopathogenicity after 2 days by MTT assay; format: functional, organism-based; conditions: Enterovirus B, 48 h
HEL [5] = test: Cytotoxicity against VSV infected HEL cells by trypan blue exclusion method; format: cell-based; conditions: human, hel; how it was run: as §2
[6] = tested on: Respiratory syncytial virus; test: Antiviral activity against Respiratory syncytial virus infected in human HeLa cells assessed as protection from virus-induced cytopathogenicity after 4 days by MTT assay; format: functional, organism-based; conditions: 96 h
Klebsiella pneumoniae = test: Antibacterial activity against Klebsiella pneumoniae after 24 hrs by broth microdilution method; format: functional; how it was run: as §1
Human alphaherpesvirus 2 = test: Antiviral activity against Herpes simplex virus 2 G infected in HEL cells assessed as protection from virus-induced cytopathogenicity after 2 to 3 days by MTT assay; format: functional, organism-based; conditions: Human alphaherpesvirus 2, strain G
[7] = Selectivity index, ratio of CC50 for HIV2 ROD infected human MT4 cells to IC50 for […] ROD; format: functional
Vero [8] = test: Cytotoxicity against Reovirus 1 infected african green monkey Vero cells by trypan blue exclusion method; format: cell-based; conditions: chlorocebus sabaeus, vero; how it was run: as §2
[9] = tested on: Human immunodeficiency virus 2; test: Antiviral activity against HIV2 ROD infected in human MT4 cells assessed as protection from virus-induced cytopathogenicity after 5 days by MTT assay; format: functional, organism-based; conditions: Human immunodeficiency virus 2, ISOLATE ROD, MT4, 120 h
How it was run: (§3)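 MT-4 cells at 3 × 10^4 per well were infected with HIV (IIIB or ROD) at 50% cell culture infective doses. Graded compound concentrations were added immediately after infection. Plates were incubated for 5 days at 37 °C and viable cells were counted by MTT.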

Human alphaherpesvirus 1 [10] = test: Antiviral activity against acyclovir-sensitive Herpes simplex virus 1 KOS infected in HEL cells assessed as protection from virus-induced cytopathogenicity after 2 to 3 days by MTT assay; format: functional, organism-based; conditions: Human alphaherpesvirus 1, KOS
HEL [11] = test: Cytotoxicity against Herpes simplex virus 1 KOS infected HEL cells by trypan blue exclusion method; format: cell-based; conditions: human, hel; how it was run: as §2
HeLa [12] = test: Cytotoxicity against Human coxsackievirus B4 infected human HeLa cells by trypan blue exclusion method; format: cell-based; conditions: hela; how it was run: as §2
in vitro = conditions: human, HeLa cells
MDCK [13] = test: Cytotoxicity against Influenza B virus infected MDCK cells by trypan blue exclusion method; format: cell-based, Canis lupus familiaris; conditions: dog
Sindbis virus = test: Antiviral activity against Sindbis virus infected in african green monkey Vero cells assessed as protection from virus-induced cytopathogenicity after 2 to 3 days by MTT assay; format: functional, organism-based
[14] = tested on: Mammalian orthoreovirus 1; test: Antiviral activity against Reovirus 1 infected in african green monkey Vero cells assessed as protection from virus-induced cytopathogenicity after 6 to 7 days by MTT assay; format: functional, organism-based; conditions: Mammalian orthoreovirus 1, Vero
[15] = Cytotoxicity against HIV1 3B-infected human MT4 cells by MTT assay; format: cell-based; conditions: MT4 cells infected with HIV-1 3B
How it was run: (§4)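 MT-4 cells (3 × 10^4 per well) were cultured in microdilution trays with various concentrations of compound, then incubated 5 days at 37 °C, and viable cell number was read by MTT.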

Influenza B virus = test: Antiviral activity against Influenza B virus infected in MDCK cells assessed as protection from virus-induced cytopathogenicity after 6 to 7 days by MTT assay; format: functional, organism-based
[16] = tested on: Vesicular stomatitis virus; test: Antiviral activity against VSV infected in HEL cells assessed as protection from virus-induced cytopathogenicity after 1 to 2 days by MTT assay; format: functional, organism-based
[17] = tested on: Human immunodeficiency virus 1; test: Antiviral activity against HIV1 3B-infected in human MT4 cells assessed as protection from virus-induced cytopathogenicity after 5 days by MTT assay; format: functional, organism-based; conditions: Human immunodeficiency virus 1, 3B, MT4, 120 h; how it was run: as §3
Human alphaherpesvirus 1 [18] = test: Antiviral activity against Herpes simplex virus 1 KOS infected in HEL cells assessed as protection from virus-induced cytopathogenicity after 2 to 3 days by MTT assay; format: functional, organism-based; conditions: Human alphaherpesvirus 1, KOS
HEL [19] = test: Cytotoxicity against acyclovir-sensitive Herpes simplex virus 1 KOS infected HEL cells by trypan blue exclusion method; format: cell-based; conditions: human; how it was run: as §2
[20] = Cytotoxicity against Feline coronavirus infected cat CRFK cells by trypan blue exclusion method; format: cell-based, Felis catus; conditions: crfk; how it was run: as §2
HEL [21] = test: Cytotoxicity against Vaccinia virus infected HEL cells by trypan blue exclusion method; format: cell-based; conditions: human, hel; how it was run: as §2
HeLa [22] = test: Cytotoxicity against Respiratory syncytial virus infected human HeLa cells by trypan blue exclusion method; format: cell-based; conditions: hela; how it was run: as §2
Escherichia coli = test: Antibacterial activity against Escherichia coli after 24 hrs by broth microdilution method; format: functional; how it was run: as §1
Proteus mirabilis = test: Antibacterial activity against Proteus mirabilis after 24 hrs by broth microdilution method; format: functional; how it was run: as §1
Human respirovirus 3 = test: Antiviral activity against PIV 3 infected in african green monkey Vero cells assessed as protection from virus-induced cytopathogenicity after 6 to 7 days by MTT assay; format: functional, organism-based; conditions: Human respirovirus 3, Vero
HeLa [23] = test: Cytotoxicity against VSV infected human HeLa cells by trypan blue exclusion method; format: cell-based; conditions: hela; how it was run: as §2
Felid alphaherpesvirus 1 = test: Antiviral activity against Feline herpesvirus infected in cat CRFK cells assessed as protection from virus-induced cytopathogenicity by MTT assay; format: functional, organism-based; conditions: Felid alphaherpesvirus 1, CRFK
Vero [24] = test: Cytotoxicity against PIV 3 infected african green monkey Vero cells by trypan blue exclusion method; format: cell-based; conditions: chlorocebus sabaeus, vero; how it was run: as §2
Vero [25] = test: Cytotoxicity against Sindbis virus infected african green monkey Vero cells by trypan blue exclusion method; format: cell-based; conditions: chlorocebus sabaeus, vero; how it was run: as §2
Influenza A virus [26] = test: Antiviral activity against Influenza A virus H3N2 infected in MDCK cells assessed as protection from virus-induced cytopathogenicity after 6 to 7 days by MTT assay; format: functional, organism-based
[27] = Cytotoxicity against Feline herpesvirus infected cat CRFK cells by trypan blue exclusion method; format: cell-based, Felis catus; conditions: crfk; how it was run: as §2
Coxsackievirus B4 [28] = test: Antiviral activity against Human coxsackievirus B4 infected in human HeLa cells assessed as protection from virus-induced cytopathogenicity after 2 days by MTT assay; format: functional, organism-based; conditions: Enterovirus B, 48 h
MDCK [29] = test: Cytotoxicity against Influenza A virus subtype H3N2 infected MDCK cells by trypan blue exclusion method; format: cell-based, Canis lupus familiaris; conditions: dog
Vero [30] = test: Cytotoxicity against Human coxsackievirus B4 infected african green monkey Vero cells by trypan blue exclusion method; format: cell-based; conditions: chlorocebus sabaeus, vero; how it was run: as §2
Punta Toro virus = test: Antiviral activity against Punta Toro virus infected in african green monkey Vero cells assessed as protection from virus-induced cytopathogenicity by MTT assay; format: functional, organism-based
[31] = Cytotoxicity against HIV2 ROD infected human MT4 cells by MTT assay; format: cell-based; conditions: MT4 cells infected with HIV-2 ROD; how it was run: as §4
[32] = tested on: Vesicular stomatitis virus; test: Antiviral activity against VSV infected in human HeLa cells assessed as protection from virus-induced cytopathogenicity after 1 to 2 days by MTT assay; format: functional, organism-based

What does the source list for `COc1cc(/C=C/C(=O)CC(=O)/C=C/c2ccc(OC(=O)[C@H](Cc3ccccc3)NC(=O)[C@@H](N)Cc3c[nH]c4ccccc34)c(OC)c2)ccc1OC(=O)[C@H](Cc1ccccc1)NC(=O)[C@@H](N)Cc1c[nH]c2ccccc12`?
EC50 (Influenza A virus [1]): > 96 nM; EC50 (Feline coronavirus): > 96 nM; MIC (Streptococcus viridans): 0.43 µM (≈ 0.445 µg/mL); CC50 (HEL [2]): 19 nM; CC50 (Vero [3]): 96 nM; EC50 (Coxsackievirus B4 [4]): > 19 nM; CC50 (HEL [5]): 19 nM; EC50 [6]: > 19 nM; MIC (Klebsiella pneumoniae): 0.43 µM (≈ 0.445 µg/mL); EC50 (Human alphaherpesvirus 2): > 38 nM; Ratio CC50/IC50 [7]: <1; CC50 (Vero [8]): 96 nM; IC50 [9]: 107 nM; EC50 (Human alphaherpesvirus 1 [10]): > 38 nM; CC50 (HEL [11]): 96 nM; CC50 (HeLa [12]): 96 nM; selectivity ratio (in vitro): 9; CC50 (MDCK [13]): 46 nM; EC50 (Sindbis virus): > 19 nM; EC50 [14]: > 19 nM; CC50 [15]: > 94 nM; EC50 (Influenza B virus): > 96 nM; EC50 [16]: > 38 nM; IC50 [17]: 94 nM; EC50 (Human alphaherpesvirus 1 [18]): > 19 nM; CC50 (HEL [19]): 19 nM; CC50 [20]: > 96 nM; CC50 (HEL [21]): 19 nM; CC50 (HeLa [22]): 96 nM; MIC (Escherichia coli): 0.43 µM (≈ 0.445 µg/mL); MIC (Proteus mirabilis): 0.43 µM (≈ 0.445 µg/mL); EC50 (Human respirovirus 3): > 38 nM; CC50 (HeLa [23]): 96 nM; EC50 (Felid alphaherpesvirus 1): > 96 nM; CC50 (Vero [24]): 19 nM; CC50 (Vero [25]): 96 nM; EC50 (Influenza A virus [26]): > 96 nM; CC50 [27]: > 96 nM; EC50 (Coxsackievirus B4 [28]): > 19 nM; CC50 (MDCK [29]): 46 nM; CC50 (Vero [30]): 96 nM; EC50 (Punta Toro virus): > 19 nM; CC50 [31]: > 107 nM; EC50 [32]: 11 nM
